Source: ChEMBL document CHEMBL1145212, “Fluorinated diaryl sulfides as serotonin transporter ligands: synthesis, structure-activity relationship study, and in vivo evaluation of fluorine-18-labeled compounds as PET imaging agents” (J Med Chem, 2005)

Experiments:
Rattus norvegicus [1] = test: Biodistribution of [18F]AFE in rat hippocampus at 60 min postinjection in vivo; format: ADME, organism-based; conditions: 1 h
Outline: (§1)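 Male Sprague-Dawley rats, three per group, received ~20 µCi of the F-18 radioligand in saline by tail-vein injection. Rats were anesthetized with CO2 and decapitated at 10, 30, 60, 90 or 120 min. Blood and brain regions were weighed and gamma-counted. %ID/g was decay- and tail-residual-corrected against F-18 standards made from the injectate and reported as mean ± SD.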

Rattus norvegicus [2] = test: Biodistribution of [18F]AFE in rat hypothalamus at 120 min postinjection in vivo; format: ADME, organism-based; conditions: 2 h; outline: as §1
Rattus norvegicus [3] = test: Biodistribution of [18F]AFE in rat cerebellum at 60 min postinjection in vivo; format: ADME, organism-based; conditions: 1 h; outline: as §1
Rattus norvegicus [4] = test: Biodistribution of [18F]AFE in rat frontal cortex at 120 min postinjection in vivo; format: ADME, organism-based; conditions: 2 h; outline: as §1
Rattus norvegicus [5] = species on record: Rattus norvegicus; test: Specific binding of [18F]AFA in hippocampus of rat pretreated with compound 7e; n=3; format: functional
Rattus norvegicus [6] = test: Biodistribution of [18F]AFE in rat blood at 120 min postinjection in vivo; format: ADME, organism-based; conditions: 2 h; outline: as §1
Rattus norvegicus [7] = test: Biodistribution of [18F]AFE in rat frontal cortex at 10 min postinjection in vivo; format: ADME, organism-based; outline: as §1
Rattus norvegicus [8] = test: Biodistribution of [18F]AFE in rat thalamus at 90 min postinjection in vivo; format: ADME, organism-based; conditions: 1.5 h; outline: as §1
Rattus norvegicus [9] = test: Biodistribution of [18F]AFE in rat frontal cortex at 90 min postinjection in vivo; format: ADME, organism-based; conditions: 1.5 h; outline: as §1
Rattus norvegicus [10] = species on record: Rattus norvegicus; test: Specific binding of [18F]AFA in frontal cortex of rat pretreated with compound 7e; n=3; format: functional
Rattus norvegicus [11] = test: Biodistribution of [18F]AFE in rat blood at 90 min postinjection in vivo; format: ADME, organism-based; conditions: 1.5 h; outline: as §1
Rattus norvegicus [12] = test: Biodistribution of [18F]AFE in rat frontal cortex at 60 min postinjection in vivo; format: ADME, organism-based; conditions: 1 h; outline: as §1
Rattus norvegicus [13] = test: Biodistribution of [18F]-AFE in rat striatum at 90 min postinjection in vivo; format: ADME, organism-based; conditions: 1.5 h
Outline: (§2)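 Male Sprague-Dawley rats, three per time point, received the F-18 radioligand in saline (~20 µCi per rat at injection) by tail vein. Under CO2 anesthesia they were decapitated at 10, 30, 60, 90 or 120 min. Blood and dissected brain regions were weighed and gamma counted. Activity was decay-corrected, and injected dose was corrected for tail residual activity. Uptake was expressed as %ID/g versus injectate standards, mean ± SD.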

Rattus norvegicus [14] = test: Biodistribution of [18F]-AFE in rat striatum at 10 min postinjection in vivo; format: ADME, organism-based; outline: as §2
Rattus norvegicus [15] = test: Biodistribution of [18F]AFE in rat thalamus at 60 min postinjection in vivo; format: ADME, organism-based; conditions: 1 h; outline: as §1
Rattus norvegicus [16] = test: Biodistribution of [18F]-AFE in rat striatum 60 min postinjection in vivo; format: ADME, organism-based; conditions: 1 h; outline: as §2
Rattus norvegicus [17] = species on record: Rattus norvegicus; test: Specific binding of [18F]-AFA in thalamus of rat pretreated with compound 7e; n=3; format: functional
Rattus norvegicus [18] = test: Biodistribution of [18F]AFE in rat striatum at 30 min postinjection in vivo; format: ADME, organism-based; conditions: 0.5 h; outline: as §1
Rattus norvegicus [19] = test: Biodistribution of [18F]AFE in rat thalamus at 30 min postinjection in vivo; format: ADME, organism-based; conditions: 0.5 h; outline: as §1
Rattus norvegicus [20] = species on record: Rattus norvegicus; test: Specific binding of [18F]AFA in hypothalamus of rat pretreated with compound 7e; n=3; format: functional
Rattus norvegicus [21] = test: Biodistribution of [18F]AFE in rat hypothalamus at 60 min postinjection in vivo; format: ADME, organism-based; conditions: 1 h; outline: as §1
Rattus norvegicus [22] = test: Biodistribution of [18F]AFE in rat hippocampus at 30 min postinjection in vivo; format: ADME, organism-based; conditions: 0.5 h; outline: as §1
Rattus norvegicus [23] = test: Biodistribution of [18F]AFE in rat hypothalamus at 30 min postinjection in vivo; format: ADME, organism-based; conditions: 0.5 h; outline: as §1
Rattus norvegicus [24] = test: Biodistribution of [18F]AFE in rat hippocampus at 10 min postinjection in vivo; format: ADME, organism-based; outline: as §1
Rattus norvegicus [25] = test: Biodistribution of [18F]AFE in rat blood at 60 min postinjection in vivo; format: ADME, organism-based; conditions: 1 h; outline: as §1
Rattus norvegicus [26] = test: Biodistribution of [18F]AFE in rat blood at 10 min postinjection in vivo; format: ADME, organism-based; outline: as §1
Rattus norvegicus [27] = test: Biodistribution of [18F]AFE in rat cerebellum at 10 min postinjection in vivo; format: ADME, organism-based; outline: as §1
Rattus norvegicus [28] = test: Biodistribution of [18F]AFE in rat cerebellum at 90 min postinjection in vivo; format: ADME, organism-based; conditions: 1.5 h; outline: as §1
Rattus norvegicus [29] = test: Biodistribution of [18F]AFE in rat hippocampus at 120 min postinjection in vivo; format: ADME, organism-based; conditions: 2 h; outline: as §1
Rattus norvegicus [30] = test: Biodistribution of [18F]AFE in rat hippocampus at 90 min postinjection in vivo; format: ADME, organism-based; conditions: 1.5 h; outline: as §1
Rattus norvegicus [31] = test: Biodistribution of [18F]AFE in rat thalamus at 10 min postinjection in vivo; format: ADME, organism-based; outline: as §1
Rattus norvegicus [32] = test: Biodistribution of [18F]AFE in rat hypothalamus at 10 min postinjection in vivo; format: ADME, organism-based; outline: as §1
Rattus norvegicus [33] = test: Biodistribution of [18F]AFE in rat thalamus at 120 min postinjection in vivo; format: ADME, organism-based; conditions: 2 h; outline: as §1
Rattus norvegicus [34] = test: Biodistribution of [18F]-AFE in rat cerebellum at 120 min postinjection in vivo; format: ADME, organism-based; conditions: 2 h; outline: as §2
Rattus norvegicus [35] = species on record: Rattus norvegicus; test: Specific binding of [18F]AFA in striatum of rat pretreated with compound 7e; n=3; format: functional
Rattus norvegicus [36] = test: Biodistribution of [18F]AFE in rat striatum at 120 min postinjection in vivo; format: ADME, organism-based; conditions: 2 h; outline: as §1
Rattus norvegicus [37] = test: Biodistribution of [18F]-AFE in rat blood at 30 min postinjection in vivo; format: ADME, organism-based; conditions: 0.5 h; outline: as §2
Rattus norvegicus [38] = test: Biodistribution of [18F]AFE in rat hypothalamus at 90 min postinjection in vivo; format: ADME, organism-based; conditions: 1.5 h; outline: as §1
Rattus norvegicus [39] = test: Biodistribution of [18F]-AFE in rat frontal cortex at 30 min postinjection in vivo; format: ADME, organism-based; conditions: 0.5 h; outline: as §2
Rattus norvegicus [40] = test: Biodistribution of [18F]-AFE in rat cerebellum at 30 min postinjection in vivo; format: ADME, organism-based; conditions: 0.5 h; outline: as §2

`CN(C)Cc1ccccc1Sc1ccc(CC[18F])cc1N` was tested, and the Biodistribution (Rattus norvegicus [1]) was 0.17 %ID/g, the Biodistribution (Rattus norvegicus [2]) was 0.1 %ID/g and the Biodistribution (Rattus norvegicus [3]) was 0.06 %ID/g. The Biodistribution (Rattus norvegicus [4]) was 0.06 %ID/g, the Specific binding (Rattus norvegicus [5]) was 0.65 %ID/g and the Biodistribution (Rattus norvegicus [6]) was 0.02 %ID/g. The Biodistribution (Rattus norvegicus [7]) was 0.62 %ID/g, the Biodistribution (Rattus norvegicus [8]) was 0.17 %ID/g and the Biodistribution (Rattus norvegicus [9]) was 0.08 %ID/g. For the same compound, the Specific binding (Rattus norvegicus [10]) was 0.48 %ID/g, the Biodistribution (Rattus norvegicus [11]) was 0.04 %ID/g and the Biodistribution (Rattus norvegicus [12]) was 0.19 %ID/g. For the same compound, the Biodistribution (Rattus norvegicus [13]) was 0.1 %ID/g, the Biodistribution (Rattus norvegicus [14]) was 0.51 %ID/g and the Biodistribution (Rattus norvegicus [15]) was 0.27 %ID/g. The Biodistribution (Rattus norvegicus [16]) was 0.21 %ID/g, the Specific binding (Rattus norvegicus [17]) was 1.06 %ID/g and the Biodistribution (Rattus norvegicus [18]) was 0.33 %ID/g. The Biodistribution (Rattus norvegicus [19]) was 0.39 %ID/g, the Specific binding (Rattus norvegicus [20]) was 1.21 %ID/g and the Biodistribution (Rattus norvegicus [21]) was 0.24 %ID/g. The Biodistribution (Rattus norvegicus [22]) was 0.27 %ID/g, the Biodistribution (Rattus norvegicus [23]) was 0.41 %ID/g and the Biodistribution (Rattus norvegicus [24]) was 0.38 %ID/g. The Biodistribution (Rattus norvegicus [25]) was 0.07 %ID/g, the Biodistribution (Rattus norvegicus [26]) was 0.25 %ID/g and the Biodistribution (Rattus norvegicus [27]) was 0.28 %ID/g. The Biodistribution (Rattus norvegicus [28]) was 0.03 %ID/g, the Biodistribution (Rattus norvegicus [29]) was 0.07 %ID/g and the Biodistribution (Rattus norvegicus [30]) was 0.09 %ID/g. The Biodistribution (Rattus norvegicus [31]) was 0.58 %ID/g, the Biodistribution (Rattus norvegicus [32]) was 0.51 %ID/g and the Biodistribution (Rattus norvegicus [33]) was 0.13 %ID/g. It also gave a Biodistribution (Rattus norvegicus [34]) of 0.02 %ID/g, a Specific binding (Rattus norvegicus [35]) of 0.61 %ID/g and a Biodistribution (Rattus norvegicus [36]) of 0.08 %ID/g. The Biodistribution (Rattus norvegicus [37]) was 0.13 %ID/g, the Biodistribution (Rattus norvegicus [38]) was 0.14 %ID/g and the Biodistribution (Rattus norvegicus [39]) was 0.32 %ID/g. The Biodistribution (Rattus norvegicus [40]) was 0.13 %ID/g.
